According to ChEMBL document CHEMBL1949556, “Design and synthesis of boronic acid inhibitors of endothelial lipase” (Bioorg Med Chem Lett, 2012):

Each compound was assayed against T1, Endothelial lipase (Homo sapiens, UniProt Q9Y5X9) (assay: Inhibition of human endothelial lipase expressed using recombinant adenovirus using glycerol-tri[9,10(n)-3H]oleate after 1 hr by vesicle assay).
T1 sequence (Q9Y5X9 whole entry): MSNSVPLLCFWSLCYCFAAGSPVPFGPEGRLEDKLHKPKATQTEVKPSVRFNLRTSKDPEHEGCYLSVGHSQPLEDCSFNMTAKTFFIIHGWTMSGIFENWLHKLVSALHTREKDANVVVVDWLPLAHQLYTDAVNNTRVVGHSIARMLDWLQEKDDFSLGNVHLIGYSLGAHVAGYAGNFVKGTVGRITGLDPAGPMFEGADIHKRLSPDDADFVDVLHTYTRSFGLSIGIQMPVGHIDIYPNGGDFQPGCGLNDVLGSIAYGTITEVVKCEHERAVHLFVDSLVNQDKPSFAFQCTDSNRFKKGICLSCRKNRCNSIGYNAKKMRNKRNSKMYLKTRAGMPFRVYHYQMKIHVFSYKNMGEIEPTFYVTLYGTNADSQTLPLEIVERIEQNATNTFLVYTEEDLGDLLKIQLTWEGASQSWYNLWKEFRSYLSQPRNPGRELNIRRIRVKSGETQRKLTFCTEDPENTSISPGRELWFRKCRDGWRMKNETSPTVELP
In short: (§1)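 Vesicle (interfacial catalysis) substrate system; IC50 taken as mean of two independent experiments, each run in duplicate.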

Row | SMILES | IC50
1 | CCCCCCCCCc1cccc(B(O)O)c1 | 2.8 µM
2 | CCCCCCCc1ccc(B2OC(C)(C)C(C)(C)O2)cc1 | 3.5 µM
3 | CCCc1ccc(B2OC(C)(C)C(C)(C)O2)cc1 | 5 µM
4 | CCCCCc1cccc(B2OC(C)(C)C(C)(C)O2)c1 | 4.2 µM
5 | CC1(C)OB(c2ccc(-c3ccccc3)cc2)OC1(C)C | 1 µM
6 | CC1(C)OB(c2ccc(-c3ccc4ccccc4c3)cc2)OC1(C)C | 2 µM
7 | CCCCCCCCCc1ccccc1B(O)O | 50 µM
8 | CCCCCCCCCCCc1ccc(B2OC(C)(C)C(C)(C)O2)cc1 | 4.5 µM
9 | CC1(C)OB(c2ccc(-c3cccs3)cc2)OC1(C)C | 1.9 µM
10 | CCCCCCCCCc1ccc(B2OC(C)(C)C(C)(C)O2)cc1 | 2.5 µM
11 | CCCCCc1ccc(B2OC(C)(C)C(C)(C)O2)cc1 | 2.6 µM
12 | CCCc1ccc(B(O)O)cc1 | 2 µM
13 | CCCCCCCCCc1ccc(B(O)O)cc1 | 1 µM
14 | CCCCCc1ccc(B(O)O)cc1 | 1 µM

These compounds were tested against T2, Lipoprotein lipase (Homo sapiens, UniProt P06858) (assay: Inhibition of human lipoprotein lipase expressed in HEK293 cells using bis-BD-PC and mono-BD-TG as substrate incubated for 10 mins prior to substrate addition by micelle assay).
T2 sequence (P06858 whole entry): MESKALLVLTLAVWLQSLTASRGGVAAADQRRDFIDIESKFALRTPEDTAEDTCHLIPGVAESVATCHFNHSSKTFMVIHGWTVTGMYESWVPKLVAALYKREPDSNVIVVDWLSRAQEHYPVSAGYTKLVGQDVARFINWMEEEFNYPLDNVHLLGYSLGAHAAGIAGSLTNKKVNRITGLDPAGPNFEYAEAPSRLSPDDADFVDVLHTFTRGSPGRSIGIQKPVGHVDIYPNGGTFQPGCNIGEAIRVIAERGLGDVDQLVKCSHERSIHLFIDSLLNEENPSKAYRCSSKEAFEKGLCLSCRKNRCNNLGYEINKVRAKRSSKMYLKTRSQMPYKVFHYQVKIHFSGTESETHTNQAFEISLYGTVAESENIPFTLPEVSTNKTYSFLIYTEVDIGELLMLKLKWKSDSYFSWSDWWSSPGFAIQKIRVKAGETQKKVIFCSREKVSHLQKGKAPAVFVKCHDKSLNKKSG
In short: (§2)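 Detergent micelle system, which removes interfacial catalysis and gives direct access to the active site; IC50 taken as mean of two independent experiments, each run in duplicate.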

Row | SMILES | IC50
15 | CCCCCCCCCc1cccc(B(O)O)c1 | 95 µM
16 | CCCCCCCc1ccc(B2OC(C)(C)C(C)(C)O2)cc1 | 19 µM
17 | CCCc1ccc(B2OC(C)(C)C(C)(C)O2)cc1 | 25 µM
18 | CCCCCc1cccc(B2OC(C)(C)C(C)(C)O2)c1 | 100 µM
19 | CC1(C)OB(c2ccc(-c3ccccc3)cc2)OC1(C)C | 12 µM
20 | CC1(C)OB(c2ccc(-c3ccc4ccccc4c3)cc2)OC1(C)C | 15 µM
21 | CCCCCCCCCc1ccccc1B(O)O | > 500 µM
22 | CCCCCCCCCCCc1ccc(B2OC(C)(C)C(C)(C)O2)cc1 | 15 µM
23 | CC1(C)OB(c2ccc(-c3cccs3)cc2)OC1(C)C | 40 µM
24 | CCCCCCCCCc1ccc(B2OC(C)(C)C(C)(C)O2)cc1 | 15 µM
25 | CCCCCc1ccc(B2OC(C)(C)C(C)(C)O2)cc1 | 21 µM
26 | CCCc1ccc(B(O)O)cc1 | 12.5 µM
27 | CCCCCCCCCc1ccc(B(O)O)cc1 | 1.4 µM
28 | CCCCCc1ccc(B(O)O)cc1 | 3.8 µM

Species: Homo sapiens
Assay: Selectivity ratio of IC50 for human lipoprotein lipase to IC50 for human endothelial lipase by vesicle assay
In short: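 Ratio of lipoprotein lipase IC50 to endothelial lipase IC50, both from vesicle assays; unitless.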

Row | SMILES | Ratio IC50
29 | CCCCCCCCCc1cccc(B(O)O)c1 | > 20
30 | CCCCCCCc1ccc(B2OC(C)(C)C(C)(C)O2)cc1 | 16
31 | CCCc1ccc(B2OC(C)(C)C(C)(C)O2)cc1 | 5
32 | CCCCCc1cccc(B2OC(C)(C)C(C)(C)O2)c1 | 11
33 | CC1(C)OB(c2ccc(-c3ccccc3)cc2)OC1(C)C | 4.4
34 | CC1(C)OB(c2ccc(-c3ccc4ccccc4c3)cc2)OC1(C)C | 11
35 | CC1(C)OB(c2ccc(-c3cccs3)cc2)OC1(C)C | 3.7
36 | CCCCCCCCCc1ccc(B2OC(C)(C)C(C)(C)O2)cc1 | 20
37 | CCCCCc1ccc(B2OC(C)(C)C(C)(C)O2)cc1 | 19
38 | CCCc1ccc(B(O)O)cc1 | 4
39 | CCCCCCCCCc1ccc(B(O)O)cc1 | 42
40 | CCCCCc1ccc(B(O)O)cc1 | 15

These compounds were tested against T2, Lipoprotein lipase (assay: Inhibition of human lipoprotein lipase expressed using recombinant adenovirus using glycerol-tri[9,10(n)-3H]oleate after 1 hr by vesicle assay).
In short: as §1

Row | SMILES | IC50
41 | CCCCCCCCCc1cccc(B(O)O)c1 | > 50 µM
42 | CCCCCCCc1ccc(B2OC(C)(C)C(C)(C)O2)cc1 | 55 µM
43 | CCCc1ccc(B2OC(C)(C)C(C)(C)O2)cc1 | 25 µM
44 | CCCCCc1cccc(B2OC(C)(C)C(C)(C)O2)c1 | 45 µM
45 | CC1(C)OB(c2ccc(-c3ccccc3)cc2)OC1(C)C | 4.4 µM
46 | CC1(C)OB(c2ccc(-c3ccc4ccccc4c3)cc2)OC1(C)C | 22 µM
47 | CCCCCCCCCc1ccccc1B(O)O | > 50 µM
48 | CCCCCCCCCCCc1ccc(B2OC(C)(C)C(C)(C)O2)cc1 | > 50 µM
49 | CC1(C)OB(c2ccc(-c3cccs3)cc2)OC1(C)C | 7 µM
50 | CCCCCCCCCc1ccc(B2OC(C)(C)C(C)(C)O2)cc1 | 50 µM
51 | CCCCCc1ccc(B2OC(C)(C)C(C)(C)O2)cc1 | 50 µM
52 | CCCc1ccc(B(O)O)cc1 | 8 µM
53 | CCCCCCCCCc1ccc(B(O)O)cc1 | 42 µM
54 | CCCCCc1ccc(B(O)O)cc1 | 15 µM

Species: Homo sapiens
Assay: Selectivity ratio of IC50 for human lipoprotein lipase by micelle assay to IC50 for human endothelial lipase by micelle assay
In short: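 Ratio of lipoprotein lipase IC50 to endothelial lipase IC50, both from micelle assays; unitless.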

Row | SMILES | Ratio IC50
55 | CCCCCCCCCc1cccc(B(O)O)c1 | 19
56 | CCCCCCCc1ccc(B2OC(C)(C)C(C)(C)O2)cc1 | 17
57 | CCCc1ccc(B2OC(C)(C)C(C)(C)O2)cc1 | 4.1
58 | CCCCCc1cccc(B2OC(C)(C)C(C)(C)O2)c1 | 2.8
59 | CC1(C)OB(c2ccc(-c3ccccc3)cc2)OC1(C)C | 12
60 | CC1(C)OB(c2ccc(-c3ccc4ccccc4c3)cc2)OC1(C)C | 8.8
61 | CCCCCCCCCc1ccccc1B(O)O | > 50
62 | CCCCCCCCCCCc1ccc(B2OC(C)(C)C(C)(C)O2)cc1 | 11
63 | CC1(C)OB(c2ccc(-c3cccs3)cc2)OC1(C)C | 25
64 | CCCCCCCCCc1ccc(B2OC(C)(C)C(C)(C)O2)cc1 | 15
65 | CCCCCc1ccc(B2OC(C)(C)C(C)(C)O2)cc1 | 19
66 | CCCc1ccc(B(O)O)cc1 | 3.1
67 | CCCCCCCCCc1ccc(B(O)O)cc1 | 14
68 | CCCCCc1ccc(B(O)O)cc1 | 8

Each compound was assayed against T1, Endothelial lipase (assay: Inhibition of human endothelial lipase overexpressed in HUVEC cells using bis-BD-PC and mono-BD-TG as substrate incubated for 10 mins prior to substrate addition by micelle assay).
Assay type: cell-based
In short: as §2

Row | SMILES | IC50
69 | CCCCCCCCCc1cccc(B(O)O)c1 | 5 µM
70 | CCCCCCCc1ccc(B2OC(C)(C)C(C)(C)O2)cc1 | 1.1 µM
71 | CCCc1ccc(B2OC(C)(C)C(C)(C)O2)cc1 | 6 µM
72 | CCCCCc1cccc(B2OC(C)(C)C(C)(C)O2)c1 | 35 µM
73 | CC1(C)OB(c2ccc(-c3ccccc3)cc2)OC1(C)C | 1 µM
74 | CC1(C)OB(c2ccc(-c3ccc4ccccc4c3)cc2)OC1(C)C | 1.7 µM
75 | CCCCCCCCCc1ccccc1B(O)O | 11 µM
76 | CCCCCCCCCCCc1ccc(B2OC(C)(C)C(C)(C)O2)cc1 | 1.4 µM
77 | CC1(C)OB(c2ccc(-c3cccs3)cc2)OC1(C)C | 1.6 µM
78 | CCCCCCCCCc1ccc(B2OC(C)(C)C(C)(C)O2)cc1 | 1 µM
79 | CCCCCc1ccc(B2OC(C)(C)C(C)(C)O2)cc1 | 1.1 µM
80 | CCCc1ccc(B(O)O)cc1 | 4 µM
81 | CCCCCCCCCc1ccc(B(O)O)cc1 | 0.1 µM
82 | CCCCCc1ccc(B(O)O)cc1 | 0.47 µM
